For seven molecules, IC50 results are on record in BindingDB's records for doi:10.1016/j.bmcl.2012.04.051 (Ajinomoto Pharmaceuticals, 2012).

Usually pIC50 stands for the IC50 on a negative log10 scale, so that one unit is a factor of ten.

Each structure is given as a SMILES string. pIC50: −log10 of the molar value.

In the experiment the target is Voltage-dependent N-type calcium channel subunit alpha-1B (Homo sapiens, UniProt Q00975). As to the kind of experiment: Inhibition of N-type voltage-dependent calcium channel CaV2.2 in human IMR32 cells assessed as inhibition of KCl-induced increase in intracellular calcium concentration preincubated for 4 to 5 mins before KCl challenge. The procedure, abridged:
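IMR-32 cells on poly-L-lysine/collagen dishes, differentiated with 1 mM dibutyl-cAMP and 2.5 µM bromodeoxyuridine for 10–14 days. Loaded with 2.5 µM fura-2/AM, 37 °C, 30 min. HEPES recording medium with 1 µM nifedipine throughout. Calcium rise evoked by 60 mM KCl for 6 s, repeated every 5 min. Compound at 0.1, 1 or 10 µM; IC50 from ≥2 independent experiments.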
A general note: A change in cytosolic calcium serves as a functional read-out for many receptors and channels.

Sequence of Voltage-dependent N-type calcium channel subunit alpha-1B (Q00975 whole entry): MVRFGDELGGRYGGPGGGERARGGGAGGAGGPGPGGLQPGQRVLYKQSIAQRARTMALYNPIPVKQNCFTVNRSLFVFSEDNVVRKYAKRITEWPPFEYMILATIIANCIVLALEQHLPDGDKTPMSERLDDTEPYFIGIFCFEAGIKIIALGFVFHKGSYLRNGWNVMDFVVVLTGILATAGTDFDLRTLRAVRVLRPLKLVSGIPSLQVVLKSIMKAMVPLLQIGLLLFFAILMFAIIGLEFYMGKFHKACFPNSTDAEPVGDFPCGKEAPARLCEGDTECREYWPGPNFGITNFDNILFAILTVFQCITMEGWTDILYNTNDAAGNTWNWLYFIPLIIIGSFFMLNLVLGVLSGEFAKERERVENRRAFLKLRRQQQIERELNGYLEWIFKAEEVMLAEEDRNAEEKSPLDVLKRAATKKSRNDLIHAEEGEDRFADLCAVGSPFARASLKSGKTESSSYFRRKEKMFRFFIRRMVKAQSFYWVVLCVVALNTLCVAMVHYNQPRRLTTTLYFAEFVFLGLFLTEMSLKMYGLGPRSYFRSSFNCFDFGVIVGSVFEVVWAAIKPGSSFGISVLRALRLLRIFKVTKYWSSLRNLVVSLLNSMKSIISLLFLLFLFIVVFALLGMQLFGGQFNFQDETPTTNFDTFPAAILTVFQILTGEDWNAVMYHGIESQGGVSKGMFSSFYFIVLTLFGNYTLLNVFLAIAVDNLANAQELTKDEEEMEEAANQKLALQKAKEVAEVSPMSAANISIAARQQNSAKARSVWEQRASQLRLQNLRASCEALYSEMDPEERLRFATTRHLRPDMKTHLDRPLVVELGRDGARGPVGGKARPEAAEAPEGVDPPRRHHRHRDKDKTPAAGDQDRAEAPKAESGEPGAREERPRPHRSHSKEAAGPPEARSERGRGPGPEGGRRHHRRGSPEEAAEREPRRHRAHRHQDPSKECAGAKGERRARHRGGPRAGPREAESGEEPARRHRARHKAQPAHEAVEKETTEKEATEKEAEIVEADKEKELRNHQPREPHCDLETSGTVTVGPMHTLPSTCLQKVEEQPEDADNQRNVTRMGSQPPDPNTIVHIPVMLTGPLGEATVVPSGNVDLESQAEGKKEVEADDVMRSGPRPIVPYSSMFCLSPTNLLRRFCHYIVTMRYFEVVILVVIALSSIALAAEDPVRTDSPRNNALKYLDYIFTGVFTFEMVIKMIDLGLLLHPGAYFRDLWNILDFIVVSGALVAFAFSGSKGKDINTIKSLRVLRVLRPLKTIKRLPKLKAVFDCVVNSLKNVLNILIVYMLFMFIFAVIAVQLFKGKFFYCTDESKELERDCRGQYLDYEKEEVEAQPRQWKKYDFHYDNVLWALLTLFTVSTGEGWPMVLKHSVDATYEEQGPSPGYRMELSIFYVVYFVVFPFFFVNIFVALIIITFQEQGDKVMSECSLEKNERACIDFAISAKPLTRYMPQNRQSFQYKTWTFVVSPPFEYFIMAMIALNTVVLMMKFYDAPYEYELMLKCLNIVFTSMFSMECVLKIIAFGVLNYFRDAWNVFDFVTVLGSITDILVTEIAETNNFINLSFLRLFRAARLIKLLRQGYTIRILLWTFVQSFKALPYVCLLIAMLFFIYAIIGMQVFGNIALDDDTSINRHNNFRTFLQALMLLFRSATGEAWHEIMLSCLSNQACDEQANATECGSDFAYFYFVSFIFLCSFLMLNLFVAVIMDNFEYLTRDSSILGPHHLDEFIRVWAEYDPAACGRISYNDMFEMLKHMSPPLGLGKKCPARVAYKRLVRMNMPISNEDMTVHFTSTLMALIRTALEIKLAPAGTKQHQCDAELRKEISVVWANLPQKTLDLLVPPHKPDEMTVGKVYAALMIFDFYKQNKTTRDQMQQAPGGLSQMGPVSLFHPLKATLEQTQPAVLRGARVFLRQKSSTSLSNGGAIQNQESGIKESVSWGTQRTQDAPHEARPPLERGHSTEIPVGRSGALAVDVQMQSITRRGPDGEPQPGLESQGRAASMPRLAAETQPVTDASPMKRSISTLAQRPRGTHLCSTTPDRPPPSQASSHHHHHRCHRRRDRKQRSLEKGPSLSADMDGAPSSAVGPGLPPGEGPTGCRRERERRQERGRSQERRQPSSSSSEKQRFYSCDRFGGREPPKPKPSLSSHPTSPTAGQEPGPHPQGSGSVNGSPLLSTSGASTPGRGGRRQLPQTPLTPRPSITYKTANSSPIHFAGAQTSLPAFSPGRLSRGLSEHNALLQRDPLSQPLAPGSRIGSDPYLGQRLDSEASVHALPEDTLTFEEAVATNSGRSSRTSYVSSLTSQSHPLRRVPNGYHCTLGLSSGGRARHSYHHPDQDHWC

As for `COC(OC)C1=C(C(=O)OC/C=C/c2ccccc2)C(c2cccc(C(F)(F)F)c2)C(C(=O)O)C=N1` (configuration not stated), the pIC50 was 5.96.

In the case of `COC(OC)C1=C(C(=O)OC/C=C/c2ccccc2)C(c2cccc(Cl)c2)C(C(=O)O)C=N1` (configuration not stated), the pIC50 was 5.96.

Consider `COc1c(Cl)cc(C2C(C(=O)OC/C=C/c3ccccc3)=C(C(OC)OC)N=CC2C(=O)O)cc1Cl` (configuration not stated), for which the pIC50 is 5.92.

As for `O=C(OC/C=C/c1ccccc1)C1=CN=CC(C(=O)O)C1c1ccc(Cl)cc1` (configuration not stated), the pIC50 was 5.92.

With `COC(OC)C1=C(C(=O)OC/C=C/c2ccccc2)C(c2ccc(Cl)cc2)C(C(=O)O)C=N1` (configuration not stated), the pIC50 was 5.96.

Consider `O=C(OC/C=C/c1ccccc1)C1=CN=CC(C(=O)O)C1c1cccc(C(F)(F)F)c1` (configuration not stated), for which the pIC50 is 5.92.

Regarding `COc1c(Cl)cc(C2C(C(=O)OC/C=C/c3ccccc3)=CN=CC2C(=O)O)cc1Cl` (configuration not stated), the pIC50 is 6.24.
